Experimental findings from ChEMBL document CHEMBL4251591, “Primaquine hybrids as promising antimycobacterial and antimalarial agents” (Eur J Med Chem, 2018) are described below.

In assay [1] the test system is Mycobacterium tuberculosis. As to the kind of experiment: Antimycobacterial activity against Mycobacterium tuberculosis H37Ra ATCC 25177 after 7 days by Alamar Blue assay. Particulars: H37Ra ATCC 25177, 168 h. Format: functional. An outline of the steps: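 Log-phase culture washed and resuspended in supplemented Middlebrook 7H9GC broth, adjusted to McFarland No. 1, then diluted 1:20. Equal volumes of culture and DMSO-prepared compound dilutions were tested in duplicate for 7 days. 10% AlamarBlue was added, with 570/600 nm readings for background and after 24 h reincubation. Blue meant no growth, pink meant growth. MIC was the lowest concentration without visible growth.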
For orientation: Resazurin is reduced to fluorescent resorufin, in cell work by metabolically active cells.

Assay [2] concerns Mycobacterium avium complex sp. As to the kind of experiment: Antimycobacterial activity against Mycobacterium avium complex CIT19/06 clinical isolate after 5 days by Alamar Blue assay. It is filed as functional. The settings on record: CIT19/06, 120 h.
In a further assay the test system is Mycobacterium avium. The assay can be described thus: Antimycobacterial activity against Mycobacterium avium subsp. paratuberculosis CIT03 clinical isolate after 11 days by Alamar Blue assay. It is filed as functional. Particulars: CIT03, 264 h.
The test system of a further assay is L6. As to the kind of experiment: Cytotoxicity against rat L6 cells after 70 hrs by Alamar Blue-based assay. The settings on record: L6, 70 h. It is filed as cell-based. An outline of the steps:
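Rat skeletal myoblast L-6 cells, 4000 per well, in RPMI 1640 with 10% FBS and L-glutamine. Eleven 3-fold serial dilutions spanning 100 to 0.002 were tested for 70 h. Alamar Blue was then added for 2 h and fluorescence read at ex 536 / em 588 nm. IC50 came from linear regression of sigmoid curves, averaged over two replicate experiments, with podophyllotoxin as control.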

In brackets after ≈: the same amount, converted by molar mass.

Consider `COc1cc(NC(C)CCCNC(=O)/C=C/c2ccccc2)c2ncccc2c1` (stereo unspecified), for which the MIC (in general, the lowest concentration found to suppress growth) in assay [1] worked out at 16 µg/mL (≈ 41.1 µM); in assay [2], 32 µg/mL (≈ 82.2 µM); with Mycobacterium avium, 16 µg/mL (≈ 41.1 µM).

Take `COc1cc(NC(C)CCCNC(=O)/C=C/c2ccc(Cl)cc2)c2ncccc2c1` (stereo unspecified): the MIC in assay [1] was 64 µg/mL (≈ 151 µM); in assay [2], 128 µg/mL (≈ 302 µM); in the assay on Mycobacterium avium, 64 µg/mL (≈ 151 µM).

Take `COc1ccc(/C(=N/NC(=O)NNC(=O)NCCCC(C)Nc2cc(OC)cc3cccnc23)c2ccccc2)cc1` (stereo unspecified): the MIC in assay [1] turned out to be 2 µg/mL (≈ 3.51 µM); in assay [2] it was 16 µg/mL (≈ 28.1 µM); against Mycobacterium avium it was 4 µg/mL (≈ 7.02 µM).

Regarding `COc1cc(NC(C)CCCNC(=O)NNC(=O)N(C)C(c2ccccc2)c2ccccc2)c2ncccc2c1` (stereo unspecified), the MIC (in assay [1]; in assay [2]; with Mycobacterium avium) was 64 µg/mL (≈ 118 µM) in each case.

Turning to `COc1cc(NC(C)CCCNC(=O)NNC(=O)NCCCC(C)Nc2cc(OC)cc3cccnc23)c2ncccc2c1` (stereo unspecified), the MIC in assay [1] was 2 µg/mL (≈ 3.32 µM); in assay [2], 16 µg/mL (≈ 26.5 µM); in the assay on Mycobacterium avium it was 4 µg/mL (≈ 6.64 µM).

As to `COc1cc(NC(C)CCCNC(=O)NNC(=O)NCCCO)c2ncccc2c1` (stereo unspecified), the MIC (in assay [1]; in assay [2]; against Mycobacterium avium) was 256 µg/mL (≈ 612 µM) throughout.

For the molecule `COc1cc(NC(C)CCCNC(=O)NNC(=O)NCCCCCO)c2ncccc2c1` (stereo unspecified), the MIC (in assay [1]; in assay [2]; in the assay on Mycobacterium avium) was 256 µg/mL (≈ 573 µM) each time.

As to `COc1cc(NC(C)CCCNC(=O)NNC(=O)N(CCO)CCO)c2ncccc2c1` (stereo unspecified), the MIC (in assay [1]; in assay [2]; with Mycobacterium avium) was 256 µg/mL (≈ 571 µM) throughout.

Take `COc1cc(NC(C)CCCNC(=O)NC(c2ccccc2)c2ccc(Cl)cc2)c2ncccc2c1` (stereo unspecified): the MIC (in assay [1]; in assay [2]; in the assay on Mycobacterium avium) was 128 µg/mL (≈ 254 µM) in each case.

For `COc1cc(NC(C)CCCNC(=O)Nc2ccc(Cl)c(C(F)(F)F)c2)c2ncccc2c1` (stereo unspecified), the MIC (in assay [1]; in assay [2]; in the assay with Mycobacterium avium) was 16 µg/mL (≈ 33.3 µM) in each case.

As for `COc1cc(NC(C)CCCNC(=O)NN)c2ncccc2c1` (stereo unspecified), the MIC (in assay [1]; in assay [2]; in the assay with Mycobacterium avium) was 32 µg/mL (≈ 101 µM) throughout.

For `COc1cc(NC(C)CCCNC(=O)Nc2ccc(O)cc2)c2ncccc2c1` (stereo unspecified), the MIC worked out at 128 µg/mL (≈ 324 µM) in assay [1], 256 µg/mL (≈ 649 µM) in assay [2] and 128 µg/mL (≈ 324 µM) against Mycobacterium avium. Besides, inhibition in the assay with L6 was half-maximal at 14.8 µg/mL (≈ 37.5 µM) (IC50).

On to `COc1cc(NC(C)CCCNC(=O)NNC(=O)Nc2cccc(O)c2)c2ncccc2c1` (stereo unspecified), for which the MIC amounted to 128 µg/mL (≈ 283 µM) in assay [1], 256 µg/mL (≈ 566 µM) in assay [2] and 128 µg/mL (≈ 283 µM) against Mycobacterium avium.

With `COc1cc(NC(C)CCCNC(=O)NNC(=O)Nc2cccc(Cl)c2)c2ncccc2c1` (stereo unspecified), the values for the MIC (in assay [1]; in assay [2]; against Mycobacterium avium) were 128 µg/mL (≈ 272 µM), 256 µg/mL (≈ 544 µM) and 128 µg/mL (≈ 272 µM), respectively.

Consider `COc1cc(NC(C)CCCNC(=O)NNC(=O)Nc2cccc(F)c2)c2ncccc2c1` (stereo unspecified), for which the results for the MIC (in assay [1]; in assay [2]; against Mycobacterium avium) were 128 µg/mL (≈ 282 µM), 256 µg/mL (≈ 563 µM) and 128 µg/mL (≈ 282 µM), respectively.

In the case of `COc1cc(NC(C)CCCNC(=O)Nc2cccc(O)c2)c2ncccc2c1` (stereo unspecified), the MIC came to 8 µg/mL (≈ 20.3 µM) in assay [1], 16 µg/mL (≈ 40.6 µM) in assay [2] and 16 µg/mL (≈ 40.6 µM) in the assay with Mycobacterium avium. Moreover, the IC50 (in general, the point on the concentration scale where inhibition reaches its midpoint) in the assay with L6 came to 38 µg/mL (≈ 96.3 µM).

Take `COc1cc(NC(C)CCCNC(=O)Nc2cccc(F)c2)c2ncccc2c1` (stereo unspecified): the MIC in assay [1] was determined as 2 µg/mL (≈ 5.04 µM); in assay [2] it was 8 µg/mL (≈ 20.2 µM); in the assay with Mycobacterium avium it was 4 µg/mL (≈ 10.1 µM). The molecule also had an IC50 in the assay with L6 of 9.18 µg/mL (≈ 23.2 µM).

Turning to `COc1cc(NC(C)CCCNC(=O)NNC(=O)Nc2ccc(O)cc2)c2ncccc2c1` (stereo unspecified), the MIC in assay [1] was 128 µg/mL (≈ 283 µM); in assay [2], 256 µg/mL (≈ 566 µM); in the assay on Mycobacterium avium it was 128 µg/mL (≈ 283 µM).

As to `COc1cc(NC(C)CCCNC(=O)NNC(=O)Nc2cccc(C(F)(F)F)c2)c2ncccc2c1` (stereo unspecified), the MIC (in assay [1]; in assay [2]; in the assay on Mycobacterium avium) was 128 µg/mL (≈ 254 µM) throughout.

`COc1cc(NC(C)CCCNC(=O)Nc2ccc(Cl)cc2)c2ncccc2c1` (stereo unspecified): the MIC in assay [1] was determined as 16 µg/mL (≈ 38.7 µM); in assay [2], 64 µg/mL (≈ 155 µM); in the assay with Mycobacterium avium, 32 µg/mL (≈ 77.5 µM).

In the case of `COc1cc(NC(C)CCCNC(=O)/C=C/c2ccc(OC)c(OC)c2)c2ncccc2c1` (stereo unspecified), the figures for the MIC (in assay [1]; in assay [2]; in the assay on Mycobacterium avium) were 128 µg/mL (≈ 285 µM), 256 µg/mL (≈ 569 µM) and 128 µg/mL (≈ 285 µM), respectively. This molecule also displayed an IC50 with L6 of over 100 µg/mL.

With `COc1cc(NC(C)CCCNC(=O)NNC(=O)NCCc2ccccc2)c2ncccc2c1` (stereo unspecified), the figures for the minimal inhibitory concentration (MIC) (in assay [1]; in assay [2]; in the assay on Mycobacterium avium) were 128 µg/mL (≈ 276 µM), 256 µg/mL (≈ 551 µM) and 128 µg/mL (≈ 276 µM), respectively.

As to `COc1cc(NC(C)CCCNC(=O)/C=C/c2cccc(C(F)(F)F)c2)c2ncccc2c1` (stereo unspecified), the MIC in assay [1] came to 32 µg/mL (≈ 69.9 µM); in assay [2], 128 µg/mL (≈ 280 µM); in the assay with Mycobacterium avium it was 32 µg/mL (≈ 69.9 µM).

As for `COc1cc(NC(C)CCCNC(=O)NNC(=O)NCc2ccccc2)c2ncccc2c1` (stereo unspecified), the MIC was determined as 128 µg/mL (≈ 284 µM) in assay [1], 256 µg/mL (≈ 568 µM) in assay [2] and 128 µg/mL (≈ 284 µM) against Mycobacterium avium.

With `COc1cc(NC(C)CCCNC(=O)/C=C/c2ccc(C(F)(F)F)cc2)c2ncccc2c1` (stereo unspecified), the figures for the MIC (in assay [1]; in assay [2]; against Mycobacterium avium) were 32 µg/mL (≈ 69.9 µM), 128 µg/mL (≈ 280 µM) and 64 µg/mL (≈ 140 µM), respectively.

`COc1cc(NC(C)CCCNC(=O)/C=C/c2cc(OC)c(OC)c(OC)c2)c2ncccc2c1` (stereo unspecified): the MIC (in assay [1]; in assay [2]; with Mycobacterium avium) was 256 µg/mL (≈ 534 µM) each time. The IC50 in the assay with L6 is over 100 µg/mL.

Consider `COc1cc(NC(C)CCCNC(=O)/C=C/c2ccccc2F)c2ncccc2c1` (stereo unspecified), for which the MIC is 32 µg/mL (≈ 78.5 µM) in assay [1], 128 µg/mL (≈ 314 µM) in assay [2] and 64 µg/mL (≈ 157 µM) in the assay on Mycobacterium avium. In addition, the IC50 with L6 was 1.5 µg/mL (≈ 3.68 µM).

Regarding `COc1cc(NC(C)CCCNC(=O)/C=C/c2ccc3c(c2)OCO3)c2ncccc2c1` (stereo unspecified), the MIC (in assay [1]; in assay [2]; against Mycobacterium avium) was 64 µg/mL (≈ 148 µM) in each case.

As to `COc1cc(NC(C)CCCNC(=O)NC2CCCCC2)c2ncccc2c1` (stereo unspecified), the MIC in assay [1] stood at 16 µg/mL (≈ 41.6 µM); in assay [2], 32 µg/mL (≈ 83.2 µM); in the assay with Mycobacterium avium, 16 µg/mL (≈ 41.6 µM).

In the case of `COc1cc(NC(C)CCCNC(=O)NC2CCCC2)c2ncccc2c1` (stereo unspecified), the MIC in assay [1] is 16 µg/mL (≈ 43.2 µM); in assay [2], 32 µg/mL (≈ 86.4 µM); against Mycobacterium avium it was 16 µg/mL (≈ 43.2 µM).

Take `COc1cc(NC(C)CCCNC(=O)NCc2ccncc2)c2ncccc2c1` (stereo unspecified): the MIC (in assay [1]; in assay [2]; in the assay on Mycobacterium avium) was 32 µg/mL (≈ 81.3 µM) in each case.

As to `COc1cc(NC(C)CCCNC(=O)NCCO)c2ncccc2c1` (stereo unspecified), the values for the MIC (in assay [1]; in assay [2]; against Mycobacterium avium) were 32 µg/mL (≈ 92.4 µM), 64 µg/mL (≈ 185 µM) and 64 µg/mL (≈ 185 µM), respectively.

For the molecule `COc1cc(NC(C)CCCNC(=O)NCCCO)c2ncccc2c1` (stereo unspecified), the minimum inhibitory concentration (MIC) (in assay [1]; in assay [2]; against Mycobacterium avium) was 64 µg/mL (≈ 178 µM) in each case.

Turning to `O=C(O)c1cn(C2CC2)c2cc(N3CCNCC3)c(F)cc2c1=O` [CIPROFLOXACIN], it took 16 µg/mL (≈ 48.3 µM) to inhibit growth in assay [1] (MIC).

As to `NNC(=O)c1ccncc1` [ISONIAZID], the MIC in assay [1] was 5 µg/mL (≈ 36.5 µM); in assay [2] it was over 256 µg/mL; with Mycobacterium avium it was over 256 µg/mL.

The molecule `COc1cc([C@@H]2c3cc4c(cc3[C@H](O)[C@H]3COC(=O)[C@H]23)OCO4)cc(OC)c1OC` [PODOFILOX] came in with an IC50 in the assay on L6 of 0.007 µg/mL (≈ 0.0169 µM).

`COc1cc(NC(C)CCCN)c2ncccc2c1.O=P(O)(O)O.O=P(O)(O)O` (stereo unspecified) [PRIMAQUINE PHOSPHATE]: the MIC (in assay [1]; in assay [2]; against Mycobacterium avium) was 32 µg/mL throughout.

Consider `CO[C@H]1/C=C/O[C@@]2(C)Oc3c(C)c(O)c4c(O)c(c(/C=N/N5CCN(C)CC5)c(O)c4c3C2=O)NC(=O)/C(C)=C\C=C\[C@H](C)[C@H](O)[C@@H](C)[C@@H](O)[C@@H](C)[C@H](OC(C)=O)[C@@H]1C` [RIFAMPIN], for which the values for the minimum inhibitory concentration (MIC) (in assay [1]; in assay [2]; against Mycobacterium avium) were 8 µg/mL (≈ 9.72 µM), 30 µg/mL (≈ 36.5 µM) and 90 µg/mL (≈ 109 µM), respectively.
